ChEMBL document CHEMBL5370639, “Structure-Based Lead Optimization of Enterovirus D68 2A Protease Inhibitors” (J Med Chem, 2023)

Experiments:
[1] = Inhibition of Enterovirus D68 US/KY/14-18953 2A protease expressed in Escherichia coli BL21(DE3) using Dabcyl-KIRIVNT/GPGEGGE-Edans as substrate incubated for 2 hrs by FRET assay
enterovirus D68 [2] = assay: Antiviral activity against enterovirus D68 US/MO/14-18947 infected in human RD cells assessed as reduction in virus induced cytopathic effect by neutral red staining based CPE assay; format: functional, organism-based; conditions: Enterovirus D, US/MO/14-18947, RD
Method in brief: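 RD cells seeded overnight to ~90% confluency, washed with PBS containing Mg/Ca, infected with virus in DMEM/2% FBS/30 mM MgCl2 for at least 1 h at 33 °C, then compound added. Cells stained with 66 μg/mL neutral red for 2 h; uptake read at 540 nm. EC50 from dose-response fit; mean ± SD of two independent experiments, three repeats each.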

RD = assay: (§1) Cytotoxicity against human RD cells assessed as reduction in cell viability by neutral red staining based CPE assay; format: toxicity; conditions: rd
Method in brief: (§2)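 Uninfected RD cells, grown overnight to ~90% confluency, treated with compound under otherwise the same handling as the antiviral assay. Viability by neutral red uptake (66 μg/mL, 2 h, absorbance 540 nm). CC50 from best-fit dose-response curve; mean ± SD of two independent experiments, three repeats each.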

[3] = as §1; format: toxicity; conditions: RD cells; method in brief: as §2
[4] = Binding affinity to Enterovirus D68 US/KY/14-18953 2A protease expressed in Escherichia coli BL21(DE3) assessed as inhibition constant using Dabcyl-KIRIVNT/GPGEGGE-Edans as substrate incubated for 2 hrs by FRET assay
Method in brief: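 Progression-curve kinetics: FRET substrate at 40 μM final in 50 mM Tris pH 7.0, 100 mM NaCl, 2 mM DTT, 10% glycerol with varying inhibitor; reaction started by adding 2Apro to 0.4 μM final. Fluorescence (ex 360/40, em 460/40 nm) read every 71 s for 2 h at 30 °C. Curves fitted by the Morrison equation or an earlier-described equation.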

enterovirus D68 [5] = assay: Antiviral activity against enterovirus D68 US/MO/14-18947 infected in human RD cells assessed as reduction in virus plaque formation measured after 3 days by neutral red staining assay; format: functional, organism-based; conditions: Enterovirus D, US/MO/14-18947, RD, 72 h
Method in brief: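 RD cells infected with virus in DMEM/2% FBS/30 mM MgCl2 for at least 1 h at 33 °C, then given compound under a 1.2% avicel microcrystalline cellulose overlay. Cells stained after 3 days and plaques counted. EC50 from curve fitting; mean ± SD of two repeats.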

enterovirus D68 [6] = assay: Antiviral activity against enterovirus D68 US/MO/14-18949 infected in human RD cells assessed as reduction in virus induced cytopathic effect by neutral red staining based CPE assay; format: functional, organism-based; conditions: Enterovirus D, US/MO/14-18949, RD
Method in brief: (§3)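 RD cells were seeded overnight to about 90% confluency and washed with PBS containing Ca/Mg. They were infected with virus in DMEM with 2% FBS and 30 mM MgCl2 for at least 1 h at 33 °C in 5% CO2, then compound was added. Viability was read by neutral red staining (66 μg/mL, 2 h) at A540. EC50 was taken from dose-response curve fits.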

enterovirus D68 [7] = assay: Antiviral activity against enterovirus D68 US/IL/14-18952 infected in human RD cells assessed as reduction in virus induced cytopathic effect by neutral red staining based CPE assay; format: functional, organism-based; conditions: Enterovirus D, US/IL/14-18952, RD; method in brief: as §3
enterovirus D68 [8] = assay: Antiviral activity against enterovirus D68 US/IL/14-18956 infected in human RD cells assessed as reduction in virus induced cytopathic effect by neutral red staining based CPE assay; format: functional, organism-based; conditions: Enterovirus D, US/IL/14-18956, RD; method in brief: as §3
enterovirus D68 [9] = assay: Antiviral activity against enterovirus D68 US/KY/14-18953 infected in human RD cells assessed as reduction in virus induced cytopathic effect by neutral red staining based CPE assay; format: functional, organism-based; conditions: Enterovirus D, US/KY/14-18953, RD; method in brief: as §3
Cytochrome P450 1A2 = target: T1, Cytochrome P450 1A2 (Homo sapiens, UniProt P05177); assay: Inhibition of CYP1A2 (unknown origin); format: ADME
T1 sequence (P05177 whole entry): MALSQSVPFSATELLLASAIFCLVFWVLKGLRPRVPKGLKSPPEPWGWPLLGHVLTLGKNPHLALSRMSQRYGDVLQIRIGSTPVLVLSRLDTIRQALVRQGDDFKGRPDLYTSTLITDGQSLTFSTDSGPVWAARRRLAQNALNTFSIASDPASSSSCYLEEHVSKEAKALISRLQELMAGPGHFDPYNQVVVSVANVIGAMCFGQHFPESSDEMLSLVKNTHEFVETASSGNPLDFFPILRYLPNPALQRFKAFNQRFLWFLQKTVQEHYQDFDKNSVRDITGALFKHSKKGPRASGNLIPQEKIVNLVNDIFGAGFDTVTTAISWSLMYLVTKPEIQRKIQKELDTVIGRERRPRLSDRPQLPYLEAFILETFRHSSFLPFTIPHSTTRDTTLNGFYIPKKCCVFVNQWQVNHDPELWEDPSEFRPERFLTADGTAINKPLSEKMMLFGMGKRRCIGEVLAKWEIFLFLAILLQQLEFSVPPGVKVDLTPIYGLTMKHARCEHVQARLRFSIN

Cytochrome P450 2C9 = Cytochrome P450 2C9 (Homo sapiens, UniProt P11712); assay: Inhibition of CYP2C9 (unknown origin); format: ADME
Cytochrome P450 2C19 = Cytochrome P450 2C19 (Homo sapiens, UniProt P33261); assay: Inhibition of CYP2C19 (unknown origin); format: ADME
Cytochrome P450 2D6 = Cytochrome P450 2D6 (Homo sapiens, UniProt P10635); assay: Inhibition of CYP2D6 (unknown origin); format: ADME
Cytochrome P450 3A = Cytochrome P450 3A (Homo sapiens, UniProt P08684+P20815+Q9HB55+P24462); assay: Inhibition of CYP3A (unknown origin); format: ADME, protein assay
[10] = Toxicity in BALB/c mouse assessed as survival at 100 mg/kg, ip administered on day 1 and followed by 200 mg/kg, ip on day 3, 300 mg/kg, ip on day 7, 400 mg/kg, ip on day 12 measured after 16 days of initial dose; format: organism-based; conditions: in vivo, 1000 mg/kg, 384 h, time 16 day
Method in brief: (§4)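 Three female BALB/c mice of about 19 g each received i.p. doses in corn oil with 10% DMSO, escalating in the same animals. They were given 100 mg/kg first, then 200, 300 and 400 mg/kg on days 1, 3, 7 and 12, with time for elimination between doses. Body weight and general health were monitored throughout the study.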

[11] = Toxicity in BALB/c mouse assessed as mortality at 100 mg/kg, ip administered on day 1 and followed by 200 mg/kg, ip on day 3, 300 mg/kg, ip on day 7, 400 mg/kg, ip on day 12 measured after 16 days of initial dose; format: organism-based; conditions: in vivo, 384 h, time 16 day; method in brief: as §4
[12] = Toxicity in BALB/c mouse assessed as change in body weight at 100 mg/kg, ip administered on day 1 and followed by 200 mg/kg, ip on day 3, 300 mg/kg, ip on day 7, 400 mg/kg, ip on day 12 measured after 16 days of initial dose; format: organism-based; conditions: in vivo, 384 h, time 16 day; method in brief: as §4

Sequence of Cytochrome P450 2D6 (P10635 whole entry): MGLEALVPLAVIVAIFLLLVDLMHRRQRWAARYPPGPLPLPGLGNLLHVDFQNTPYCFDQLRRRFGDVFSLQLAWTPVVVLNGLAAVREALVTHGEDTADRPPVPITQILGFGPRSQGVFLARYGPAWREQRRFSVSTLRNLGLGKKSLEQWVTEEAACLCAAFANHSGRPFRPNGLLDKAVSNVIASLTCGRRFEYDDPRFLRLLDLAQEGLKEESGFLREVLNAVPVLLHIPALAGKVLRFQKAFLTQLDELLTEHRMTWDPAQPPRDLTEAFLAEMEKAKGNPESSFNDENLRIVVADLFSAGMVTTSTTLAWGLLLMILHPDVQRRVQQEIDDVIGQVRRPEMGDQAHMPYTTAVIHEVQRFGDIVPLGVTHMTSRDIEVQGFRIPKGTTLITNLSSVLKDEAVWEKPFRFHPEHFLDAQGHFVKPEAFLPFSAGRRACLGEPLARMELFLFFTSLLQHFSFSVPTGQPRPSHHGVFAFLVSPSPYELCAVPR
Sequence of Cytochrome P450 2C19 (P33261 whole entry): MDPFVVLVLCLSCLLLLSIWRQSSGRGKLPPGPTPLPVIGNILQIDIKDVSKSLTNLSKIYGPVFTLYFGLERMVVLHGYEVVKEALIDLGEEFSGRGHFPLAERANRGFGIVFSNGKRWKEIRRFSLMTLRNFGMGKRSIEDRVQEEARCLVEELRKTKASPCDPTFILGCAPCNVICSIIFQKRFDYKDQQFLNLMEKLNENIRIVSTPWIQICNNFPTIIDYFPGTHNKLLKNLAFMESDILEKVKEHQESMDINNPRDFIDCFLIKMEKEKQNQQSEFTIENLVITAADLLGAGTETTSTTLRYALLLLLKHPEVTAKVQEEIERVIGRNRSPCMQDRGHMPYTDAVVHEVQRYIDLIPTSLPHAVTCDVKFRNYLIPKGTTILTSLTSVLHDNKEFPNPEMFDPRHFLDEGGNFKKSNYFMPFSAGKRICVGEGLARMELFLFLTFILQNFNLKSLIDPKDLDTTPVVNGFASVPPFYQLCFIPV
Sequence of Cytochrome P450 2C9 (P11712 whole entry): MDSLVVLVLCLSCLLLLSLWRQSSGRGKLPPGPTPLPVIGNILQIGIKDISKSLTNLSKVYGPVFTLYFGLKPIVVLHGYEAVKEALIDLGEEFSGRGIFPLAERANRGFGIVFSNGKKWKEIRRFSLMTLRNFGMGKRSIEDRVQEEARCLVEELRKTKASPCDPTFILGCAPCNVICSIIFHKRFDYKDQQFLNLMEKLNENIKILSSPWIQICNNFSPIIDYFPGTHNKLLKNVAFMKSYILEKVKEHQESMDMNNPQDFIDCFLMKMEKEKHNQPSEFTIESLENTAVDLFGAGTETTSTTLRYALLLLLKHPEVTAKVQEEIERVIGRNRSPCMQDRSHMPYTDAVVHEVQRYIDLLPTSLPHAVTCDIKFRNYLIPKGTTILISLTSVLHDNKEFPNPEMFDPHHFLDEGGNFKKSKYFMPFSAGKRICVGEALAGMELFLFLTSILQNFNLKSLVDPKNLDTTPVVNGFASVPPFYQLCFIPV

Structure (SMILES)	IC50 [1] [µM]	EC50 (enterovirus D68 [2]) [µM]	CC50 (RD) [µM]	CC50 [3] [µM]	Ki [4] [µM]	EC50 (enterovirus D68 [5]) [µM]	EC50 (enterovirus D68 [6]) [µM]	EC50 (enterovirus D68 [7]) [µM]	EC50 (enterovirus D68 [8]) [µM]	EC50 (enterovirus D68 [9]) [µM]	IC50 (Cytochrome P450 1A2) [µM]	IC50 (Cytochrome P450 2C9) [µM]	IC50 (Cytochrome P450 2C19) [µM]	IC50 (Cytochrome P450 2D6) [µM]	IC50 (Cytochrome P450 3A) [µM]	Activity [10]	Activity [11]	Activity [12]
CC(C)(C)[C@H](NC(=O)CC12CC3CC(CC(C3)C1)C2)C(=O)N1C[C@@H]2CCC[C@@H]2[C@H]1C(=O)N[C@@H](Cc1ccccc1)C(=O)C(=O)NC1CC1	0.09	0.25	17.4															
CC(C)(C)[C@H](NC(=O)CC12CC3CC(CC(C3)C1)C2)C(=O)N1C[C@@H]2CCC[C@@H]2[C@H]1C(=O)N[C@H](C(=O)C(=O)NC1CC1)C1CCCCC1	0.09	0.13		> 150	0.0514	0.0159	0.101	0.269	0.246	0.0467	> 50	> 50	> 50	> 50	0.57	Non-Toxic	Non-Toxic	Non-Toxic
CCC[C@H](NC(=O)[C@@H]1[C@H]2CCC[C@H]2CN1C(=O)[C@@H](NC(=O)[C@@H](NC(=O)c1cnccn1)C1CCCCC1)C(C)(C)C)C(=O)C(=O)NC1CC1	0.18	0.45	83.2		0.824	0.0521	0.368	0.828	0.836	0.209								
CC(C)(C)[C@H](NC(=O)CC12CC3CC(CC(C3)C1)C2)C(=O)N1C[C@@H]2CCC[C@@H]2[C@H]1C(=O)N[C@H](C(=O)C(=O)NC1CC1)C1CCCC1	0.2	0.11		> 150	0.112	0.0159												
